Assay results taken from ChEMBL document CHEMBL4842360, “Discovery of a Bicyclic Peptidyl Pan-Ras Inhibitor” (J Med Chem, 2021).
Blank lines part the entries; values can stand above or below the compound they belong to. Numbered stars: 1 amine (or outer) side, 2 acyl side, 3 side chain; on linkers, the order of the positions; unused ones are H or OH. Bridge positions count the residues as written; N and C are the ends. Square brackets hold non-standard residues; d marks the D form. Peptide text beside a SMILES is read from it. Trimesoyl = O=C(c1cc(C(=O)[*:2])cc(C(=O)[*:3])c1)[*:1]; Phe(4-F) = N[C@@H](Cc1ccc(F)cc1)C(=O)O; 2Nal = N[C@@H](Cc1ccc2ccccc2c1)C(=O)O; d2Nal = N[C@H](Cc1ccc2ccccc2c1)C(=O)O; X1 = CCCCCCC[C@H](N[*:1])C(=O)[*:2]; Phg = N[C@H](C(=O)O)c1ccccc1; dNle = CCCC[C@@H](N)C(=O)O; Nle = CCCC[C@H](N)C(=O)O; Orn = NCCC[C@H](N)C(=O)O; Dap = NC[C@H](N)C(=O)O; X2 = C(C[*:1])C[*:2]; βAla = NCCC(=O)O

Columns and labels:
NCI-H358 [1] = test: Antiproliferative activity against human NCI-H358 cells incubated for 96 hrs by Celltiter-Glo assay; format: functional, cell-based; settings: Homo sapiens, NCI-H358, 96 h; read-out: EC50
NCI-H358 [2] = test: Antiproliferative activity against human NCI-H358 cells incubated for 96 hrs by MTT assay; format: functional, cell-based
Summary of the method: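 H358 cells at 5,000/well, grown overnight, treated with serially diluted peptide (0–40 μM) in 10% FBS medium for 96 h at 37 °C. MTT added for 4 h, formazan solubilized overnight in SDS-HCl, absorbance read at 570 nm.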

[3] = Drug localization in cytosol of human HeLa cells assessed as mean fluorescence intensity at 5 uM incubated for 2 hrs by flow cytometry relative to relative to extracellular concentration; format: ADME, subcellular
GTPase KRas [4] = target: T1, GTPase KRas (Homo sapiens, UniProt P01116, G12V); test: biochemical
T1 sequence (P01116 whole entry G12V): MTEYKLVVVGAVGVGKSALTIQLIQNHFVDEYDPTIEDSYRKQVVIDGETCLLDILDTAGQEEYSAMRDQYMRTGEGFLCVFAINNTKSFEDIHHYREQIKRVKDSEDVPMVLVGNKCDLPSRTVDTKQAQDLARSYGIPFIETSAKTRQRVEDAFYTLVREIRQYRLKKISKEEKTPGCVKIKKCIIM

NCI-H1299 [5] = test: Induction of apoptosis in human NCI-H1299 cells incubated for 24 hrs by MTT assay; format: functional, cell-based; settings: NCI-H1299, 24 h
GTPase KRas [6] = target: T1, GTPase KRas; test: Inhibition of GPPNP bound KRAS G12V mutant (unknown origin) assessed as reduction in KRAS/GST-fused Raf RBD interaction incubated for 2 hrs by HTRF assay
NCI-H1299 [7] = test: Induction of apoptosis in human NCI-H1299 cells by MTT assay; format: functional, cell-based
PANC-1 = test: Antitumor activity against human PANC-1 cells xenografted in BALB/c mouse assessed as inhibition of cell growth at 40 mg/kg, iv administered once every 2 days for 4 weeks; format: functional; settings: PANC-1, iv, 672 h, read-out: GI
GTPase KRas [8] = target: GTPase KRas (Homo sapiens, UniProt P01116, G12D); test: Binding affinity to recombinant human KRAS G12D mutant incubated for 0.5 hrs by ELISA
Sequence of GTPase KRas (Homo sapiens, UniProt P01116, G12D) (P01116 whole entry G12D): as the sequence (P01116 whole entry G12V) above, with V12D counted along it

Structure (SMILES): N=C(N)NCCC[C@@H]1NC(=O)[C@H](Cc2ccc3ccccc3c2)NC(=O)[C@@H](Cc2ccccc2)NC(=O)[C@H](Cc2ccccc2)NC(=O)[C@H](CCC(N)=O)NC(=O)[C@@H](CCCNC(=N)N)NC(=O)[C@H](CCCNC(=N)N)NC(=O)[C@@H](CCCNC(=N)N)NC1=O (cyclo([2Nal]R[dR]R[dR]QF[dF]))
Drug uptake [3]: 120%

Structure (SMILES): CC[C@@H](C)[C@@H]1NC(=O)[C@H](Cc2cn(CCc3c(C)[nH]c4cc(Cl)cc(Cl)c34)nn2)NC(=O)[C@@H](CC(N)=O)NC(=O)[C@H](CCCNC(=N)N)NC(=O)[C@H](Cc2ccccc2)NC(=O)[C@@H](CC(C)C)NC(=O)[C@@H](C)NC(=O)c2cc3cc(c2)C(=O)NC[C@@H](C(N)=O)NC(=O)[C@H](CCCNC(=N)N)NC(=O)[C@H](CCCNC(=N)N)NC(=O)[C@H](CCCNC(=N)N)NC(=O)[C@H](CCCNC(=N)N)NC(=O)[C@H](Cc2ccc4ccccc4c2)NC(=O)[C@H](Cc2ccccc2)NC(=O)C(CCCCNC3=O)NC(=O)[C@H](CC(=O)O)NC1=O (some centres not stated)
EC50 (NCI-H1299 [5]): 8 µM
IC50 (GTPase KRas [6]): 3.4 µM

Structure (SMILES): CCCC[C@H]1NC(=O)[C@H](Cc2ccc(F)cc2)NC(=O)[C@H](CCCNC(=N)N)NC(=O)[C@@H](Cc2ccc3ccccc3c2)NC(=O)[C@H](CCCNC(=N)N)NC(=O)[C@H](CCCNC(=N)N)NC(=O)[C@H](CCCNC(=N)N)NC(=O)[C@@H](C)NC(=O)[C@H]([C@@H](C)O)NC(=O)[C@H](Cc2c[nH]c3ccccc23)NC(=O)[C@H](CCC(N)=O)NC1=O (cyclo(WT[dA]RRR[d2Nal]R[Phe(4-F)][dNle]Q))
EC50 (NCI-H1299 [7]): 3 µM

Structure (SMILES): CCCCCCC[C@@H]1NC(=O)[C@@H]2CSCCCSC[C@H](NC(=O)[C@H](Cc3c[nH]c4ccccc34)NC(=O)[C@@H]3CCCN3C(=O)[C@H](CC(=O)O)NC(=O)[C@H](Cc3ccc(F)cc3)NC(=O)[C@H](CO)NC1=O)C(=O)NCCC(=O)N1CCC[C@H]1C(=O)N[C@@H](CCCC)C(=O)N2 (cyclo(C[X1]S[Phe(4-F)]DPWC[βAla]P[Nle]); linker 1-8 via X2)
inhibition in vivo at 40 mg/kg (PANC-1): 65%
Kd (GTPase KRas [8]): 0.022 µM

Continued, values first:

EC50 (NCI-H358 [1]): 22 µM
EC50 (NCI-H358 [2]; Homo sapiens, NCI-H358, 96 h, read-out: EC50): 29 µM
Drug uptake [3]: Active
Kd (GTPase KRas [4]): 0.14 µM
Structure (SMILES): C[C@@H]1NC(=O)[C@@H](Cc2ccccc2)NC(=O)[C@@H]2CCCCNC(=O)c3cc(cc(c3)C(=O)N[C@H](Cc3ccc4ccccc4c3)C(=O)N[C@@H](CO)C(=O)N[C@@H](CCC(N)=O)C(=O)N[C@H](Cc3ccc4ccccc4c3)C(=O)N[C@@H](c3ccccc3)C(=O)N2)C(=O)NC[C@@H](C(=O)NCCC(=O)NCCC(=O)NC(CCCCN)C(N)=O)NC(=O)[C@H](CCCNC(=N)N)NC(=O)[C@@H](CCCNC(=N)N)NC1=O (some centres not stated)

Drug uptake [3]: Active
Structure (SMILES): C[C@@H]1NC(=O)[C@@H](Cc2ccccc2)NC(=O)[C@@H]2CCCCNC(=O)c3cc(cc(c3)C(=O)N[C@H](Cc3ccc4ccccc4c3)C(=O)N[C@@H](CO)C(=O)N[C@@H](CCC(N)=O)C(=O)N[C@H](Cc3ccc4ccccc4c3)C(=O)N[C@@H](c3ccccc3)C(=O)N2)C(=O)NC[C@@H](C(=O)N[C@@H](CCCN)C(=O)N[C@H](CCCNC(=N)N)C(=O)N[C@@H](Cc2ccc(F)cc2)C(=O)N[C@H](C)C(=O)N[C@@H](CCCCN)C(N)=O)NC(=O)[C@H](CCCNC(=N)N)NC(=O)[C@@H](CCCNC(=N)N)NC1=O ([d2Nal]SQ[d2Nal][Phg]K[dF]A[dR]R[Dap][Orn][dR][Phe(4-F)][dA]K-NH2; linker N-6-11 via Trimesoyl)

EC50 (NCI-H358 [2]; nci-h358): Not Active
Structure (SMILES): CC(C)C[C@@H](NC(=O)[C@H](CCC(N)=O)NC(=O)CNC(=O)[C@@H]1CNC(=O)c2cc3cc(c2)C(=O)N[C@H](Cc2ccc4ccccc4c2)C(=O)N[C@@H](CO)C(=O)N[C@@H](CCC(N)=O)C(=O)N[C@H](Cc2ccc4ccccc4c2)C(=O)N[C@@H](c2ccccc2)C(=O)N[C@@H](CCCCNC3=O)C(=O)N[C@H](Cc2ccccc2)C(=O)N[C@@H](C)C(=O)N[C@H](CCCNC(=N)N)C(=O)N[C@@H](CCCNC(=N)N)C(=O)N1)C(=O)N[C@H](CCCNC(=N)N)C(=O)N[C@@H](CCCCN)C(N)=O
